The target of assay [1] is T1, Alpha-2A adrenergic receptor (Homo sapiens) (UniProt P08913).
T1 sequence (whole entry): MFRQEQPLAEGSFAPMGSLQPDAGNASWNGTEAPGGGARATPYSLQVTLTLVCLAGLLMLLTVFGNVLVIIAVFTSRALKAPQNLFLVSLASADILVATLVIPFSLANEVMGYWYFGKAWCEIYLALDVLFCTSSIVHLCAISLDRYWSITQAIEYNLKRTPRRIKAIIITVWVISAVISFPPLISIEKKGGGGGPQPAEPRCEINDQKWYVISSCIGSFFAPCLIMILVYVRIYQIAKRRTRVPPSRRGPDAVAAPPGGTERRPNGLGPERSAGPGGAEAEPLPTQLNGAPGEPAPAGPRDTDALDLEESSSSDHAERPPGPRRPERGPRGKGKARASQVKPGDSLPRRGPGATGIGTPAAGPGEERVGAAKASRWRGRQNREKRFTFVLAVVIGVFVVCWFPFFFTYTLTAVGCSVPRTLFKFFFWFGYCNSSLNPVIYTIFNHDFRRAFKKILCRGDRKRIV
In words: Agonist activity at human recombinant alpha2A adrenergic receptor expressed in CHO cells assessed as induction of [35S]GTPgammaS binding after 60 mins by scintillation counting relative to noradrenaline. In kind it is functional, cell-based. In outline: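 Membranes from CHO-K1 cells expressing human α2A-adrenoceptor, in Tris buffer pH 7.4 with 10 µM GDP, 5 mM MgCl2 and 150 mM NaCl; 5 µg protein preincubated with agonist 30 min at 37 °C, then 0.1 nM [35S]GTPγS for 60 min at 37 °C. Filtration and scintillation counting, duplicates, at least three repeats. Curve fit gave EC50 and intrinsic activity as % of noradrenaline.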
Background: Binding of GTPγS marks nucleotide exchange on a G protein.

For assay [2], the system named is Rattus norvegicus. In words: Cardioprotectant activity in Wistar rat assessed as change in mean arterial pressure at 1 mg/kg, iv. The assay is classed as functional, Artery.
Assay [3] relates to Rattus norvegicus. The experiment in a line: Cardioprotectant activity in Wistar rat assessed as change in heart rate at 0.01 mg/kg, iv. The assay is classed as functional.
The target of assay [4] is T2, Adrenergic receptor alpha-2 (Rattus norvegicus, UniProt P22086+P19328+P22909).
T2 sequence (P22086 whole entry): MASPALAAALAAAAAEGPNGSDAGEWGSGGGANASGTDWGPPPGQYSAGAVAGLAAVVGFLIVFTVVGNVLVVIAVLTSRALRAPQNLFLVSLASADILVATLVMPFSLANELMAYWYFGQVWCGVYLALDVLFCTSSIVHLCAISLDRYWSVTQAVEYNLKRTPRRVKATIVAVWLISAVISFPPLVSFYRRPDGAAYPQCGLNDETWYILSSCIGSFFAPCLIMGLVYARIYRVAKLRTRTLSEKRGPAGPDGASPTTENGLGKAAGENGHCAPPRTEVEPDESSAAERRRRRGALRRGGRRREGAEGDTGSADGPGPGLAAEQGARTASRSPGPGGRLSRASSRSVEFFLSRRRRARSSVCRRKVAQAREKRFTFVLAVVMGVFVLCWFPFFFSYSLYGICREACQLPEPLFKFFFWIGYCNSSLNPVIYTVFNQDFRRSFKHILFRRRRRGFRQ
T2 sequence (P19328 whole entry): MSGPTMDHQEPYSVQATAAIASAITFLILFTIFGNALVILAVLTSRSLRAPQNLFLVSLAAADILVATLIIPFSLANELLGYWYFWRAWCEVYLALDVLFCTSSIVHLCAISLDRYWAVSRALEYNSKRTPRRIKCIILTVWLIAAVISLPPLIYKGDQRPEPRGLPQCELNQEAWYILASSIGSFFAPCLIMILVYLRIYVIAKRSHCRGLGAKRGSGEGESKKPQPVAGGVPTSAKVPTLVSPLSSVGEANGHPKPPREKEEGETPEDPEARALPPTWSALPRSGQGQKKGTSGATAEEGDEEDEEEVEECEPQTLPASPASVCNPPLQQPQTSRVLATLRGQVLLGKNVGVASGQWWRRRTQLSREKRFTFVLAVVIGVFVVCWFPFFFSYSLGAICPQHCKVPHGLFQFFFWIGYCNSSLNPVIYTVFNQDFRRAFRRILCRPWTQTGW
T2 sequence (P22909 whole entry): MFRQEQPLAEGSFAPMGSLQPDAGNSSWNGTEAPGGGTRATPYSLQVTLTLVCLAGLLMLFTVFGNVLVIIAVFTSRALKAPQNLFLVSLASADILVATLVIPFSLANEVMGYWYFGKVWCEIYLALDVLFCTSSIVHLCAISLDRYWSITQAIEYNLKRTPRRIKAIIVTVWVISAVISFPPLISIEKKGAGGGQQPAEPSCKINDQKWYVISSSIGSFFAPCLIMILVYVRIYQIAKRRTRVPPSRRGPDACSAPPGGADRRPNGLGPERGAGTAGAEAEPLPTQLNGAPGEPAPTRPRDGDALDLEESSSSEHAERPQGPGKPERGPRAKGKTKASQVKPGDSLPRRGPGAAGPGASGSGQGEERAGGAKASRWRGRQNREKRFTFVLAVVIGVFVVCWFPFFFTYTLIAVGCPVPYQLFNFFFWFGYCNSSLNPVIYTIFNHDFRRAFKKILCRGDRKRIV
In words: Displacement of [3H]RX821002 from alpha2 adrenergic receptor in Sprague-Dawley rat brain membrane after 45 mins by liquid scintillation counting. The assay is classed as cell membranes. In outline:
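Crude P2 brain membranes from male Sprague–Dawley rats (0.2–0.3 mg protein) incubated with 11 concentrations (0.01 nM–100 µM) and 1 nM of [3H]2BFI (I2), [3H]prazosin (α1) or [3H]RX821002 (α2), at room temperature in triplicate. Non-specific binding: BU224, phenylephrine or rauwolscine. Filtration, scintillation counting, Ki by Cheng–Prusoff from 3–4 experiments.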
For orientation: Loss of bound radioactivity is the signal in a displacement assay; it reports binding, not function.

The target in a further assay is Nischarin (Rattus norvegicus, UniProt Q4G017). In words: Displacement of [3H]clonidine from imidazoline I1 receptor in Sprague-Dawley rat kidney membrane after 45 mins by liquid scintillation counting. In kind it is cell membranes. In outline:
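Specific binding defined by 10 µM rilmenidine. 11 test concentrations, 50 mM Tris-HCl pH 7.4, room temperature 45 min. Filtration through PEI-soaked glass-fibre filters, scintillation counting, IC50 by curve fitting.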

Assay [5] concerns the target T3, Alpha-2A adrenergic receptor (Homo sapiens, UniProt P08913).
T3 sequence (P08913 whole entry): T1 sequence (whole entry)
In words: Agonist activity at human recombinant alpha2A adrenergic receptor expressed in CHO cells assessed as induction of [35S]GTPgammaS binding after 60 mins by scintillation counting. The assay is classed as functional, cell-based. An outline of the steps:
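Membranes from CHO-K1 cells expressing human α2A-adrenoceptor, in Tris buffer pH 7.4 with 10 µM GDP, 5 mM MgCl2 and 150 mM NaCl; 5 µg protein preincubated with agonist 30 min at 37 °C, then 0.1 nM [35S]GTPγS for 60 min at 37 °C. Filtration and scintillation counting, duplicates, at least three repeats.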

The species named for assay [6] is Rattus norvegicus. The experiment in a line: Selectivity ratio of IC50 for imidazoline I1 receptor in Sprague-Dawley rat kidney membrane to Ki for alpha2 adrenergic receptor in Sprague-Dawley rat brain membrane. The assay is classed as cell membranes.
Assay [7] has as its system Rattus norvegicus. The experiment in a line: Cardioprotectant activity in Wistar rat assessed as change in mean arterial pressure at 0.1 mg/kg, iv. In kind it is functional, Artery.
The subject of assay [8] is Rattus norvegicus. The experiment in a line: Cardioprotectant activity in Wistar rat assessed as change in mean arterial pressure at 0.01 mg/kg, iv. The assay is classed as functional, Artery.

Consider three compounds from ChEMBL document CHEMBL1641573, “3-[(Imidazolidin-2-yl)imino]indazole ligands with selectivity for the α(2)-adrenoceptor compared to the imidazoline I(1) receptor” (Bioorg Med Chem, 2011).

Nischarin, sequence (Q4G017 whole entry): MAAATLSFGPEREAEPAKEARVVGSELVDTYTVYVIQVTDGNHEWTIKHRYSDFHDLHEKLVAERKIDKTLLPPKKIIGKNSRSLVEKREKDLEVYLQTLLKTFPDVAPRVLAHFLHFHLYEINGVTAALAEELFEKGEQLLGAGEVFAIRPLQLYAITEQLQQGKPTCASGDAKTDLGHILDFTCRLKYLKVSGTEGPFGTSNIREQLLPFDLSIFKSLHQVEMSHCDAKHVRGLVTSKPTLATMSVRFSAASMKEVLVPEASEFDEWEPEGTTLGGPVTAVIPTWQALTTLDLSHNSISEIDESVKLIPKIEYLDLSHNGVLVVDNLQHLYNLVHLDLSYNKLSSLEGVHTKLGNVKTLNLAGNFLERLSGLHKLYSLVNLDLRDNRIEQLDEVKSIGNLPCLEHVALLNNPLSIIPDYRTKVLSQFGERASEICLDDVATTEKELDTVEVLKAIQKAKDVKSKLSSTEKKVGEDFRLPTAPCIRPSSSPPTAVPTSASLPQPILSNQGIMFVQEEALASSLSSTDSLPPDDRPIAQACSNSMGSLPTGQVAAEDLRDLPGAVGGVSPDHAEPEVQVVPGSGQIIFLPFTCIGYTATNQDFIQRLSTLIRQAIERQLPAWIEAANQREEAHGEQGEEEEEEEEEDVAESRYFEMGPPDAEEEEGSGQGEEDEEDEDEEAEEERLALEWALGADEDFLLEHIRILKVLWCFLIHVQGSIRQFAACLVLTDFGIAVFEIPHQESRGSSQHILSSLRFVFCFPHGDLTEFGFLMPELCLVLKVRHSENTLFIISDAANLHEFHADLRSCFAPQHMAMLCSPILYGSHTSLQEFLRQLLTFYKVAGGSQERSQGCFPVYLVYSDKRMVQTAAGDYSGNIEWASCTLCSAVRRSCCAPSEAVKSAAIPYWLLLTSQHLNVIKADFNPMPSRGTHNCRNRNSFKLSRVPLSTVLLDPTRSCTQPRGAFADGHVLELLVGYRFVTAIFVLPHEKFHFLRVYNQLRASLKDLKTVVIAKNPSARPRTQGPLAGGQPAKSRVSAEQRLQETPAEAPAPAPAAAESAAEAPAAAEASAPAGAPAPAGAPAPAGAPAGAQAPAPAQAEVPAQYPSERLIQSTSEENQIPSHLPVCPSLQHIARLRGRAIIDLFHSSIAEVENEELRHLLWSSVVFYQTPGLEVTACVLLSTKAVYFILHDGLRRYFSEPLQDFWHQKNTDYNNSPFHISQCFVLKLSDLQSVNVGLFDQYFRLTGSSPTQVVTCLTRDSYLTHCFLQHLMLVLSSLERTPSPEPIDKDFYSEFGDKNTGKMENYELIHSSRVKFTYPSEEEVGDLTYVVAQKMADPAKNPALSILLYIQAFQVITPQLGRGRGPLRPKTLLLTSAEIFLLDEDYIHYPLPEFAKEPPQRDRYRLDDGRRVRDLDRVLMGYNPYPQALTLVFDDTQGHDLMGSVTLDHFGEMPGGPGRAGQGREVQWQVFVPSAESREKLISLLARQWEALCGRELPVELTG

As a reminder, the Ki is the equilibrium dissociation constant of an inhibitor or competing ligand from its target. A lower Ki goes with a stronger hold on the target. Broadly, the IC50 is the midpoint of a concentration-inhibition curve. A lower IC50 goes with greater potency. By EC50 is commonly meant the concentration giving half of the maximal effect. Regarding `Cl.Clc1cccc2[nH]nc(N=C3NCCN3)c12`, the Intrinsic activity in assay [1] is 13%. Further, the Activity was -23.6 mmHg in the assay with Rattus norvegicus [2], -37 bpm in the assay with Rattus norvegicus [3], -10.8 mmHg with Rattus norvegicus [7] and -10.8 mmHg in the assay on Rattus norvegicus [8]. The Ki in assay [4] came to 15.9 nM. The IC50 at Nischarin worked out at 1.84 µM. For the same compound, the EC50 in [5] came out at 240 nM. For the same compound, the Ratio in the assay filed under Rattus norvegicus [6] was 115.
For the compound `Cc1cccc2[nH]nc(N=C3NCCN3)c12.Cl`, in [1], the Intrinsic activity is 40%. Further, the Activity in the assay with Rattus norvegicus [2] was -22 mmHg; in the assay on Rattus norvegicus [3], -43 bpm; in the assay with Rattus norvegicus [7], -53.5 mmHg; with Rattus norvegicus [8], -17.1 mmHg. In [4], this compound yielded a Ki of 22.6 nM. At Nischarin, this compound yielded an IC50 of 32.5 µM. In addition, in assay [5], the EC50 came to 14 nM. For the same compound, the Ratio in the assay filed under Rattus norvegicus [6] stood at 690.
Take `Cl.Clc1cccc2c(N=C3NCCN3)n[nH]c12`: the Intrinsic activity in assay [1] amounted to 66%. In addition, the Activity is given as -37.2 mmHg in the assay with Rattus norvegicus [2], -35 bpm in the assay on Rattus norvegicus [3], -21.7 mmHg in the assay on Rattus norvegicus [7] and -12.2 mmHg with Rattus norvegicus [8]. Moreover, the Ki in assay [4] worked out at 133 nM. Moreover, the 50% inhibitory concentration (IC50) at Nischarin amounted to 4.01 µM. For the same compound, the EC50 in assay [5] amounted to 73 nM. Besides, the Ratio in the assay filed under Rattus norvegicus [6] came out at 30.
